Key:
Type in all cases: functional
[1] = Cytotoxicity against human EKVX cells after 48 hrs by SRB assay
Summary of the method: (§1)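 NCI 60-line five-dose screen. Cells were preincubated 24 h at 37 °C under 5% CO2 and 100% humidity, and time-zero plates were TCA-fixed when compound was added. Five 10-fold concentrations (0.01–100) were tested for 48 h. Cells were fixed with cold TCA (final 10%, 60 min, 4 °C), stained with 0.4% SRB for 10 min, and read at 515 nm. GI50, TGI and LC50 came from growth-percentage formulas, with out-of-range values given as > or <.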

SNB-19 = experiment: Cytotoxicity against human SNB19 cells after 48 hrs by SRB assay; details: SNB-19, 48 h
Summary of the method: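 NCI 60-line five-dose screen: cells plated, held 24 h at 37 °C, 5% CO₂ before treatment, with a TCA-fixed time-zero plate. Five final concentrations (0.01–100 µM, 10-fold dilutions) for 48 h. Cells fixed with cold TCA (10% final) and stained with 0.4% SRB in 1% acetic acid. Dye dissolved in 10 mM Tris and read at 515 nm. GI₅₀, TGI and LC₅₀ taken from percent-growth curves.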

SF-295 = experiment: Cytotoxicity against human SF295 cells after 48 hrs by SRB assay; details: SF-295, 48 h; summary of the method: as §1
MDA-MB-468 = experiment: Cytotoxicity against human MDA-MB-468 cells after 48 hrs by SRB assay; details: MDA-MB-468, 48 h; summary of the method: as §1
BT-549 = experiment: Cytotoxicity against human BT549 cells after 48 hrs by SRB assay; details: BT-549, 48 h; summary of the method: as §1
NCI-H23 = experiment: Cytotoxicity against human NCI-H23 cells after 48 hrs by SRB assay; details: NCI-H23, 48 h; summary of the method: as §1
MOLT-4 = experiment: Cytotoxicity against human MOLT4 cells after 48 hrs by SRB assay; details: MOLT-4, 48 h; summary of the method: as §1
[2] = read-out: LC50 (the source's name)
[3] = read-out: pLC50 (the source's name) (converted)

Work on `O=C(CCc1nnc2sc(-c3ccc(Cl)cc3Cl)nn12)c1nc2ccccc2[nH]1` yielded a GI50 ([1]; read-out: GI50) of 1530 nM, a TGI ([1]; read-out: TGI) of 3690 nM and a GI50 ([1]; read-out: pGI50 (converted)) of 1550 nM. For the same compound, the TGI ([1]; read-out: pTGI (converted)) was 3720 nM, the GI50 (SNB-19; read-out: GI50) was 1370 nM and the CC50 (SNB-19; [2]) was greater than 100000 nM. The TGI (SNB-19; read-out: TGI) was 5440 nM, the GI50 (SNB-19; read-out: pGI50 (converted)) was 1380 nM and the CC50 (SNB-19; [3]) was greater than 100000 nM. For the same compound, the TGI (SNB-19; read-out: pTGI (converted)) was 5500 nM, the GI50 (SF-295; read-out: GI50) was 1030 nM and the TGI (SF-295; read-out: TGI) was 2730 nM. For the same compound, the GI50 (SF-295; read-out: pGI50 (converted)) was 1020 nM, the TGI (SF-295; read-out: pTGI (converted)) was 2750 nM and the GI50 (MDA-MB-468; read-out: GI50) was 699 nM. The LC50 (MDA-MB-468; read-out: LC50) was 5410 nM, the TGI (MDA-MB-468; read-out: TGI) was 2150 nM and the GI50 (MDA-MB-468; read-out: pGI50 (converted)) was 692 nM. It also gave an LC50 (MDA-MB-468; read-out: pLC50 (converted)) of 5370 nM, a TGI (MDA-MB-468; read-out: pTGI (converted)) of 2140 nM and a GI50 (BT-549; read-out: GI50) of 2160 nM. The LC50 (BT-549; read-out: LC50) was greater than 100000 nM, the TGI (BT-549; read-out: TGI) was 4770 nM and the GI50 (BT-549; read-out: pGI50 (converted)) was 2140 nM. The LC50 (BT-549; read-out: pLC50 (converted)) was greater than 100000 nM, the TGI (BT-549; read-out: pTGI (converted)) was 4790 nM and the GI50 (NCI-H23; read-out: GI50) was 719 nM. For the same compound, the TGI (NCI-H23; read-out: TGI) was 2480 nM, the GI50 (NCI-H23; read-out: pGI50 (converted)) was 724 nM and the TGI (NCI-H23; read-out: pTGI (converted)) was 2450 nM. The GI50 (MOLT-4; read-out: GI50) was 282 nM, the CC50 (MOLT-4; [2]) was greater than 100000 nM and the TGI (MOLT-4; read-out: TGI) was greater than 100000 nM. It also gave a GI50 (MOLT-4; read-out: pGI50 (converted)) of 282 nM, a CC50 (MOLT-4; [3]) greater than 100000 nM and a TGI (MOLT-4; read-out: pTGI) greater than 100000 nM.

Source: ChEMBL document CHEMBL2331220, “Benzimidazole clubbed with triazolo-thiadiazoles and triazolo-thiadiazines: new anticancer agents” (2013)
